Compound activity (PubChem)
SIRT5 block = inhibitors of human sirtuin-5 desuccinylase; actives 1.1% (n = 330,000); AID 652115; Q9NXA8; Purified SirT5, succinyl-peptide AMC, trypsin-coupled fluorescence; inhibition, % at 15 µM; in the data active = inhibition above about 15%
Target sequence (Q9NXA8 whole entry, looked up): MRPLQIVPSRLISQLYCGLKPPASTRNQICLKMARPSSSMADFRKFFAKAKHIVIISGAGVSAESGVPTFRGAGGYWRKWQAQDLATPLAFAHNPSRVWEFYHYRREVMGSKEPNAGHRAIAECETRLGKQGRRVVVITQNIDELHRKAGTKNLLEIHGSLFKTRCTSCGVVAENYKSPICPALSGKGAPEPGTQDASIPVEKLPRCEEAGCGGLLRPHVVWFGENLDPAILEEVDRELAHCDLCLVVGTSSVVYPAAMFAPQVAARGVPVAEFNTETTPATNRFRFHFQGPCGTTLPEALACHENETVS
Xi reactivation = X-chromosome reactivation activator | XiGFP mouse fibroblasts, % GFP-positive cells imaging, 3 d; cells co-treated with 5-aza-dC sensitizer; scaled so ellipticine positive control = 100% | activation, % at 7.58 µM | actives 0.055% (n = 360,000) | AID 743238;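 active = mean normalized replicate activation at least 10% and every replicate at or above 10%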;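 note: 0% = median of on-plate neutral control wells and 100% = ellipticine 6 µM median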
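System: SV40-immortalized XiGFP fibroblast cells, line 68-5-11 / Incubation: 3-day compound exposure, then 15 min fixation at room temperature / Compound: single concentration per compound, delivered by pin transfer / Buffer or medium: DMEM plus 5-aza-dC sensitizer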
FN deposition inh = fibronectin deposition inhibition; AH1F fibroblasts, Alexa488-fibronectin deposition fluorescence, overnight; inhibition, % at 12.6 µM; actives 0.086% (n = 350,000); AID 743247;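 active = mean inhibition across replicates of 30% or more, regardless of how many single replicates reach that level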;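 note: positive control wells lacked labelled fibronectin entirely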
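Measured by – fluorescence 485/525 nm · System – AH1F fibroblast monolayer, labelled fibronectin deposition · Amount – 10000 cells per well · Buffer or medium – serum-reduced DMEM (2% serum) · Doses – single dose, pinned · Also added – fluorescent fibronectin at 24 nM final · Schedule – 1 h cell attachment, overnight exposure to compound and label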
FGF22 binding = shifts melting point of recombinant human FGF22 | Q9HCT0 | recombinant FGF22 thermal shift, SYPRO orange fluorescence; percent of sucrose octasulfate shift, DMSO zero | activity (Tm shift, normalised), % at 9.99 µM | actives 1.5% (n = 340,000) | AID 651658;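 active = mean Tm shift, scaled 0 neutral to 100 positive control, at about 1.3% or above, every replicate too, limit read from the data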
Target sequence (Q9HCT0 whole entry, looked up): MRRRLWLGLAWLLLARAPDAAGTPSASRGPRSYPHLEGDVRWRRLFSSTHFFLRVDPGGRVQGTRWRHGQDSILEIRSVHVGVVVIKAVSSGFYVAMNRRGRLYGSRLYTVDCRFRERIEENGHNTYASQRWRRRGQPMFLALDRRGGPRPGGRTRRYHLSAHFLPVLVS
ARNT-TACC3 inh = ARNT/TACC3 interaction disruption | Q9Y6A5 | AlphaScreen His-ARNT PAS-B/GST-TACC3 binding, luminescence; TACC3 fragment carries E629A point mutation | inhibition, % at 9.99 µM | actives 0.66% (n = 390,000) | AID 623870;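 active = mean inhibition of replicates at least 50% and at least half of replicates each reaching 50%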;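 note: 0% = complete ARNT plus TACC3 wells and 100% = ARNT alone without TACC3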
DENV2 CPE = DENV2-induced cell death inhibition | actives 1.7% (n = 350,000) | DENV2-infected cells, cytopathic effect rescue, plate reader | CPE inhibition, % at 9.99 µM; in the data active = CPE inhibition above about 20%, passing the limit was not always enough; tested in BHK-21 cells;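 note: 0% = median of neutral control wells and 100% = median of positive control wells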
Active calls of the source: *; . = not tested or not shown; ! = not active in a repeat. This is a sample that favours compounds with a hit; in the whole collection about 3.8% have one here.

SMILES	SIRT5 block	Xi reactivation	FN deposition inh	FGF22 binding	ARNT-TACC3 inh	DENV2 CPE
C[C@@H]1CCCCO[C@@H](CN(C)C(=O)NC2CCCCC2)[C@H](C)CN([C@H](C)CO)C(=O)c2cc(NC(=O)C3CCCCC3)ccc2O1	13.5	0.2	.	-1.1	-3.9	-5.6
COc1ccc(C(=O)NCc2nc(C)c(C)s2)cc1OC1CCN(C(C)C)CC1	15.3*	0.0	16.2	-0.2	-7.9	9.1
Cc1ccc(S(=O)(=O)N2CCN(S(=O)(=O)c3cccs3)CC2)cc1	-0.9	0.0	3.6	0.3	-8.6	-4.1
Cc1cc(C(=O)Nc2cccc3c2O[C@H](CN(C)CC2CC2)[C@H](C)CN([C@H](C)CO)C3=O)n(C)n1	16.3*	0.1	.	0.0	-2.1	-2.1
COc1cc(OC)cc(C(=O)OCC(=O)NCc2ccc3c(c2)OCO3)c1	-0.1	0.0	1.9	43.8*	.	-4.4
CSc1ncccc1C(=O)Nc1cccc(S(=O)(=O)N2CCCCC2)c1	-1.8	0.0	.	-0.1	1.1	-7.6
CO[C@@H]1CN(C)C(=O)c2cc(NC(=O)C3CC3)ccc2OC[C@H](C)N(Cc2cccc(F)c2)C[C@@H]1C	0.6	-0.4	-23.2	0.0	-5.1	-11.2
CN1C(=O)c2cc(NC(=O)c3ccccc3F)ccc2OC[C@H]2O[C@@H](CC(=O)NCc3ccc4c(c3)OCO4)CC[C@@H]21	0.5	0.1	4.2	-2.5	-2.3	-5.3
COc1cccc(-c2cccc(NC(=O)C3CCN(Cc4nccs4)CC3)c2)c1	-1.8	0.1	14.8	-0.3	-8.1	1.9
CO[C@H]1CN(C)C(=O)c2cc(NC(=O)NC(C)C)ccc2OC[C@@H](C)N(C(=O)C2CCC2)C[C@@H]1C	-0.4	-0.2	.	0.3	-1.9	-3.6
Oc1c(Cl)cc(Cl)c2cccnc12	0.5	0.4	0.8	0.0	.	-7.7
COc1ccc(-c2ccc3c(c2)O[C@H](CN(C)C(C)=O)[C@H](C)CN([C@H](C)CO)S3(=O)=O)cc1	-1.6	-1.0	11.0	-0.4	0.9	4.3
O=C(N/N=C/c1ccsc1)c1cc(-c2ccncc2)nc2ccccc12	.	0.5	-10.6	.	-31.1	.
O=C(CSc1ncnc2c1oc1ccccc12)Nc1cccc(C(F)(F)F)c1	-1.4	-0.1	4.9	-0.1	1.5	36.5*
C[C@H](CO)N1C[C@H](C)[C@@H](CN(C)C(=O)C2CCCCC2)Oc2cc(C#CC3CC3)ccc2S1(=O)=O	.	-0.9	-10.4	.	.	.
C[C@H]1CN([C@@H](C)CO)C(=O)c2cccc(NC(=O)NC3CCCCC3)c2O[C@H]1CN(C)C(=O)NC1CCCCC1	0.2	-0.1	.	0.2	-4.5	.
CCN(CC(=O)Nc1c(F)cccc1F)C(=O)C1CCN(C(=O)c2ccc(F)cc2)CC1	-3.1	0.3	4.8	-0.3	11.1	-1.8
CN1CCN(S(=O)(=O)c2cccs2)CC1	-5.1	0.0	-2.7	0.3	-15.2	33.9*
O=C(N[C@H]1CC[C@H](CCn2cc(C3CCCC3)nn2)O[C@@H]1CO)c1cccnc1	4.9	0.2	-3.3	.	.	15.4
C[C@H](CO)N1C[C@H](C)[C@H](CN(C)Cc2ccccc2)Oc2ncc(C#CCN(C)C)cc2C1=O	18.6*!	-0.2	4.7	-0.1	0.6	9.5
CCNC(=O)N1CCC(c2nc3ccccc3s2)CC1	-3.4	0.0	-3.3	0.4	1.1	2.4
CCC(=O)N1[C@@H]2c3cccc(=O)n3C[C@H]1[C@H](CO)[C@H]2C(=O)N1CCCCC1	3.1	0.8	.	-0.1	-10.2	18.0
COc1ccc(-c2nc(N)ncc2-c2csc(C)n2)c(O)c1OC	1.8	0.0	-12.0	43.9*	.	7.3
O=C(C[C@H]1CC[C@H](NC(=O)C2CCOCC2)[C@@H](CO)O1)NCC1CC1	-0.4	-0.2	.	.	.	34.3*
Cc1ccc(F)cc1S(=O)(=O)N[C@H]1CCN(Cc2ccc(OC(C)C)cc2)C1	-1.9	.	.	0.2	.	29.1*
SMILES	SIRT5 block	Xi reactivation	FN deposition inh	FGF22 binding	ARNT-TACC3 inh	DENV2 CPE
COc1ccccc1NC(=O)CNc1ccc(F)c(Cl)c1	31.0*	0.1	2.4	-0.2	2.4	1.4
COc1ccc(C(=O)NNC(=S)NC(=O)/C=C/c2cccs2)cc1	3.1	0.4	-9.4	43.0*	11.6	6.2
C[C@@H]1CN([C@H](C)CO)C(=O)c2cccc(NC(=O)NC3CCCCC3)c2O[C@H]1CN(C)Cc1ccc(Oc2ccccc2)cc1	-5.0	-0.8	4.8	-0.3	21.8	-3.7
Cc1nn(C)cc1NC(=O)C[C@H]1CC[C@@H]2[C@@H](COc3ccc(NC(=O)C(C)C)cc3C(=O)N2C)O1	.	0.1	1.7	-0.2	-22.1	-0.9
O=C1NC(=S)SC1=Cc1ccccc1C(=O)O	.	-0.3	-13.5	1.6*	.	-3.7
Cc1ccc(C)c(OCC(=O)Nc2c(C)n(C)n(-c3ccccc3)c2=O)c1	4.9	0.0	-7.0	0.0	.	-4.0
Cc1noc(C)c1NC(=O)Nc1ccc2c(c1)CC(=O)N([C@H](C)CO)C[C@@H](C)[C@H](CN(C)S(=O)(=O)c1ccccc1)O2	4.2	-0.1	.	0.3	.	-9.2
C/C=C/c1ccc([C@@H]2[C@H](CO)N(C(=O)c3cnccn3)C23CN(C(=O)C2CC2)C3)cc1	-3.4	0.2	-6.0	.	.	23.6*
O=C(Cc1n[nH]c(=O)[nH]c1=O)N/N=C/c1ccccc1	.	.	7.9	.	-4.5	.
COc1ccc(C2=Nn3c(nnc3-c3ccco3)SC2)cc1	.	.	4.1	.	35.4	.
C[C@@H]1CN([C@@H](C)CO)C(=O)c2cccc(NS(=O)(=O)c3ccc(F)cc3)c2O[C@H]1CN(C)S(=O)(=O)c1cn(C)cn1	7.3	0.2	.	-0.2	-9.8	-2.0
C[C@@H]1CCCCO[C@H](CN(C)C(=O)CCCN(C)C)[C@@H](C)CN([C@H](C)CO)C(=O)c2cc(NC(=O)CCCN(C)C)ccc2O1	2.1	0.0	-21.1	-0.2	.	20.4*
CO[C@H]1CN(C)C(=O)c2ccc(NC(=O)Nc3ccccc3)cc2OC[C@@H](C)NC[C@@H]1C	1.8	0.2	-5.1	-0.1	-1.6	-4.6
O=C(N/N=C/c1ccc(N2CCCC2)c([N+](=O)[O-])c1)c1cccnc1	1.1	-0.1	31.2*	0.4	7.0	9.0
COc1ccccc1N1CCN(CC(=O)NCc2ccc(Cl)cc2)CC1	-2.3	-0.1	8.5	-0.2	1.3	1.1
COc1ccc(C)cc1NS(=O)(=O)c1ccc2c(c1)CCN2C(C)=O	1.0	0.0	-3.3	-0.5	-3.8	-5.4
COc1ccc(OC)c(CN2CCN(Cc3cc(OC)c(OC)c(OC)c3)CC2)c1	-2.8	0.0	7.0	0.1	.	2.8
O=c1c(CN2CCN(c3ccccn3)CC2)coc2ccccc12	1.2	0.1	-3.1	43.8*	0.9	6.9
CCCN1C[C@H](C)[C@@H](OC)CN(C)C(=O)c2cc(NC(=O)c3ccccc3)ccc2OC[C@H]1C	1.6	0.2	13.9	.	-2.7	-5.5
